Tests used:
[1] = target: Sodium/potassium-transporting ATPase; assay: Binding affinity towards Na+,K+ -ATPase isolated from dog kidney.; type: protein-complex assay, Canis lupus familiaris
Method in brief: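 Displacement of specific [3H]ouabain binding from the Na+,K+-ATPase receptor, enzyme isolated from dog kidney and purified per Jørgensen. Means of two to three separate experiments in duplicate.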

[2] = species: Cavia porcellus; assay: In vitro increase in contractile force of the guine pig atrium.; type: functional, organism-based; details: Cardiac atrium
Method in brief: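 Left atria from male guinea pigs (300-500 g) in organ baths of bicarbonate salt solution with glucose and sucrose, 95% O2/5% CO2, 32 °C, 500 mg resting tension. Field-stimulated at 1 Hz (1 ms, twice threshold voltage). After 60 min equilibration, cumulative concentrations added, each held until maximal response or arrhythmia. Read-out: maximal increase in contractile force; EC50 from concentration–response curves.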

SMILES	IC50 [1]	EC50 [2]
C[C@@H](C/C=N/OCCN(C)C)[C@@]1(C)CCC2C(CC[C@@H]3C[C@@H](O)CC[C@]23C)C1=O (stereo not given in full)	130 nM	3000 nM
CC[C@H](C/C=N/OCCN(C)C)[C@@]1(C)CCC2C(CC[C@@H]3C[C@@H](O)CC[C@]23C)C1=O (stereo not given in full)	800 nM	–
CCC[C@@H](C/C=N/OCCN)[C@@]1(C)CCC2C(CC[C@@H]3C[C@@H](O)CC[C@]23C)C1=O (stereo not given in full)	200 nM	5600 nM
CC[C@@H](C/C=N/OCCN)[C@@]1(C)CCC2C(CC[C@H]3C[C@@H](O)CC[C@]23C)C1=O (stereo not given in full)	160 nM	–
CC[C@@H](C/C=N/OCCN(C)C)[C@@]1(C)CCC2C(CC[C@H]3C[C@@H](O)CC[C@]23C)C1=O (stereo not given in full)	250 nM	–
CC[C@@H](C/C=N/OCCN(C)C)[C@@]1(C)CCC2C(CC[C@@H]3C[C@@H](O)CC[C@]23C)C1=O (stereo not given in full)	100 nM	2000 nM
CC[C@@H](C/C=N/OCCN)[C@@]1(C)CCC2C(CC[C@@H]3C[C@@H](O)CC[C@]23C)C1=O (stereo not given in full)	40 nM	1500 nM
CC[C@H](/C=N/OCCN(C)C)[C@@]1(C)CCC2C(CC[C@@H]3C[C@@H](O)CC[C@]23C)C1=O (stereo not given in full)	4000 nM	–
C[C@]12CC[C@H](O)C[C@H]1CC[C@@H]1[C@@H]2CC[C@]2(C)[C@H](C/C=N/OCCCN)CC[C@]12O	200 nM	–
C[C@]12CC[C@H](O)C[C@H]1CC[C@@H]1[C@@H]2CC[C@]2(C)[C@H](C/C=N/OCCCCN)CC[C@]12O	800 nM	–
C[C@]12CC[C@H](O)C[C@H]1CC[C@@H]1[C@@H]2CC[C@]2(C)[C@H](/C=N/OCCCCN)CC[C@]12O	1000 nM	–
C[C@]12CC[C@H](O)C[C@H]1CC[C@@H]1[C@@H]2CC[C@]2(C)[C@H](/C=N/OCCN)CC[C@]12O	400 nM	–
CN(C)CCO/N=C/[C@@H]1CC[C@]2(O)[C@@H]3CC[C@@H]4C[C@@H](O)CC[C@]4(C)[C@H]3CC[C@]12C	1600 nM	–
CN(C)CCO/N=C/C[C@@H]1CC[C@]2(O)[C@@H]3CC[C@@H]4C[C@@H](O)CC[C@]4(C)[C@H]3CC[C@]12C	250 nM	–
C[C@]12CC[C@H](O)C[C@H]1CC[C@@H]1[C@@H]2CC[C@]2(C)[C@H](C/C=N/OCCN)CC[C@]12O	50 nM	3500 nM
C[C@]12CC[C@H](O)C[C@H]1CC[C@@H]1[C@@H]2CC[C@]2(C)[C@H](/C=N/OCCCN)CC[C@]12O	400 nM	18000 nM
C[C@@H](C/C=N/OCCN)[C@@]1(C)CCC2C(CC[C@@H]3C[C@@H](O)CC[C@]23C)C1=O (stereo not given in full)	100 nM	–
CC[C@@H](/C=N/OCCN(C)C)[C@@]1(C)CCC2C(CC[C@H]3C[C@@H](O)CC[C@]23C)C1=O (stereo not given in full)	500 nM	–
C[C@]12CC[C@H](O)C[C@H]1CC[C@@H]1[C@@H]2CC[C@]2(C)[C@@H](C3=CC(=O)OC3)CC[C@]12O [DIGITOXIGENIN]	–	570 nM
